Reference: ChEMBL document CHEMBL4190288, “Bioactive Azaphilone Derivatives from the Fungus Talaromyces aculeatus” (J Nat Prod, 2017)
In brackets after ≈: the same amount, converted by molar mass. Activity calls are given as the source filed them. The calls are words filed in the database; no cut-off is given here.

What was measured:
HL-60 = test: Cytotoxicity against human HL60 cells by MTT assay; format: functional, cell-based
Outline: (§1)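 Cytotoxicity tested on human HL-60, HeLa, A549 and K562 cell lines by a previously referenced method. Adriamycin was the positive control.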

Alpha glucosidase = Alpha glucosidase (Homo sapiens, UniProt O43451+P10253+P14410+Q2M2H8); test: Inhibition of alpha-glucosidase (unknown origin) using p-nitrophenyl glycoside as substrate treated 20 mins post substrate addition measured for 1 min by spectrophotometric analysis; format: protein assay
Outline: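 In vitro α-glucosidase inhibition measured by a previously referenced procedure.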

Vibrio anguillarum = test: Antibacterial activity against Vibrio anguillarum after 18 hrs by broth dilution method; format: functional
Outline: (§2)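 Conventional broth dilution MIC assay run on a panel of Gram-positive strains (Micrococcus lysodeikticus, Bacillus cereus, Bacillus megaterium) and Gram-negative strains (Proteus vulgaris, Vibrio anguillarum, Vibrio parahaemolyticus). Ciprofloxacin served as the positive control.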

HeLa = test: Cytotoxicity against human HeLa cells by SRB assay; format: functional, cell-based; outline: as §1
A549 = test: Cytotoxicity against human A549 cells by SRB assay; format: functional, cell-based; outline: as §1
K562 = test: Cytotoxicity against human K562 cells by MTT assay; format: functional, cell-based; outline: as §1
Bacillus cereus = test: Antibacterial activity against Bacillus cereus after 18 hrs by broth dilution method
Proteus vulgaris = test: Antibacterial activity against Proteus vulgaris after 18 hrs by broth dilution method
Micrococcus luteus = test: Antibacterial activity against Micrococcus lysodeikticus after 18 hrs by broth dilution method
Priestia megaterium = test: Antibacterial activity against Bacillus megaterium after 18 hrs by broth dilution method
Vibrio parahaemolyticus = test: Antibacterial activity against Vibrio parahaemolyticus after 18 hrs by broth dilution method; format: functional; outline: as §2

SMILES | IC50 (Alpha glucosidase) [µM] | MIC (Vibrio anguillarum) [µg/mL] | MIC (Bacillus cereus) [µg/mL] | MIC (Proteus vulgaris) [µg/mL] | MIC (Micrococcus luteus) [µg/mL] | MIC (Priestia megaterium) [µg/mL] | Activity (HL-60) | Activity (HeLa) | Activity (A549) | Activity (K562) | MIC (Vibrio parahaemolyticus) [µg/mL]
Cc1cc(O)cc(O)c1C(=O)O[C@H]1[C@@H]2COC(/C=C/C(=O)O)=CC2=CC(=O)[C@@]1(C)O | > 200 | > 8.28 | – | – | – | – | inactive | inactive | inactive | inactive | –
Cc1cc(O)cc(O)c1C(=O)O[C@]1(C)C(=O)C=C2C=C(/C=C/CO)OC=C2C1=O | > 200 | – | – | – | – | – | inactive | inactive | inactive | inactive | –
Cc1cc(O)cc(O)c1C(=O)O[C@H]1[C@@H]2COC(/C=C/[C@H](C)O)=CC2=CC(=O)[C@@]1(C)O | 78.6 | > 8.28 | – | – | – | – | inactive | inactive | inactive | inactive | –
Cc1cc(O)cc(O)c1C(=O)O[C@H]1[C@@H]2COC(/C=C/CO)=CC2=CC(=O)[C@@]1(C)O [PINOPHILIN B] | > 200 | > 8.28 | – | – | – | – | inactive | inactive | inactive | inactive | –
COC(=O)C1=CC2=CC(=O)[C@@](C)(O)[C@@H](OC(=O)c3c(C)cc(O)cc3O)[C@@H]2CO1 | > 200 | > 8.28 | – | – | – | – | inactive | inactive | inactive | inactive | –
COC(=O)CCC1=CC2=CC(=O)[C@@](C)(O)[C@@H](OC(=O)c3c(C)cc(O)cc3O)[C@@H]2CO1 | > 200 | > 8.28 | – | – | – | – | inactive | inactive | inactive | inactive | –
C/C=C/C1=CC2=CC(=O)[C@@](C)(O)[C@@H](OC(=O)c3c(C)cc(O)cc3O)[C@@H]2CO1 | > 200 | > 8.28 | – | – | – | – | inactive | inactive | inactive | inactive | –

Continued, in another order:

IC50 (Alpha glucosidase) [µM] | MIC (Vibrio anguillarum) [µg/mL] | MIC (Bacillus cereus) [µg/mL] | MIC (Proteus vulgaris) [µg/mL] | MIC (Micrococcus luteus) [µg/mL] | MIC (Priestia megaterium) [µg/mL] | SMILES | Activity (HL-60) | Activity (HeLa) | Activity (A549) | Activity (K562) | MIC (Vibrio parahaemolyticus) [µg/mL]
> 200 | > 8.28 | – | – | – | – | Cc1cc(O)cc(O)c1C(=O)O[C@H]1C2=COC(/C=C/CO)=CC2=CC(=O)[C@@]1(C)O | inactive | inactive | inactive | inactive | –
22.9 | 0.26 (≈ 0.649 µM) | – | – | – | – | Cc1cc(O)cc(O)c1C(=O)O[C@H]1[C@@H]2COC(/C=C/C=O)=CC2=CC(=O)[C@@]1(C)O | inactive | inactive | inactive | inactive | –
> 200 | > 8.28 | – | – | – | – | COC(OC)C1=CC2=CC(=O)[C@@](C)(O)[C@@H](OC(=O)c3c(C)cc(O)cc3O)[C@@H]2CO1 | inactive | inactive | inactive | inactive | –
> 200 | 0.26 (≈ 0.68 µM) | – | – | – | – | C/C=C/C1=CC2=CC(=O)[C@@](C)(OC(=O)c3c(C)cc(O)cc3O)C(=O)C2=CO1 | inactive | inactive | inactive | inactive | –
– | 0.199 to 0.52 (≈ 0.601 to 1.57 µM) | 0.43 (≈ 1.3 µM) | 0.199 (≈ 0.601 µM) | 0.099 (≈ 0.299 µM) | 1.66 (≈ 4.99 µM) | O=C(O)c1cn(C2CC2)c2cc(N3CCNCC3)c(F)cc2c1=O [CIPROFLOXACIN] | – | – | – | – | 0.43 (≈ 1.3 µM)
